Source: ChEMBL document CHEMBL3808278, “Design, Synthesis, and Biological Evaluation of Imidazo[1,5-a]quinoline as Highly Potent Ligands of Central Benzodiazepine Receptors” (J Med Chem, 2016)
The source made the active and inactive calls. No cut-off for these calls is given here.

What was measured:
[1] = Displacement of [3H]-flumazenil from central-type benzodiazepine receptor in bovine cortical membrane after 90 mins by liquid-phase scintillation beta-counting method; assay type: cell membranes, Bos taurus
Summary of the method: (§1)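 Competition binding against radiolabelled antagonist [3H]flumazenil in cortical membranes (bovine; human where listed); Ki reported as mean ± SEM of three independent determinations.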

[2] = organism: Bos taurus; assay: Selectivity ratio, ratio of Ki for central-type benzodiazepine receptor in bovine cortical membrane to Ki for central-type benzodiazepine receptor in bovine cortical membrane in presence of 50 uM of GABA; assay type: cell membranes
[3] = organism: Rattus norvegicus; assay: Inverse agonist activity at central-type benzodiazepine receptor in Sprague-Dawley rat cerebrocortical synaptoneurosomes assessed as decrease in 36Cl- flow after 10 secs by liquid-phase scintillation beta-counting method
[4] = tested on: Mus musculus; assay: Antiamnestic activity in scopolamine induced mouse amnesia model assessed as time of retention session in light box at 30 mg/kg, po administered 30 mins before test by passive avoidance test (reference value: 44.8 +/- 8.1 secs); assay type: functional
Summary of the method: (§2)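 Passive avoidance in mice: compounds were given per os 30 min before the test, and scopolamine 1.5 mg kg-1 i.p. immediately after the punishment. Read-out was time recorded during the retention session. Values are mean ± SEM of at least 10 mice, compared with vehicle-treated animals.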

[5] = organism: Rattus norvegicus; assay: Partial agonist activity at central-type benzodiazepine receptor in Sprague-Dawley rat cerebrocortical synaptoneurosomes assessed as increase in 36Cl- influx after 10 secs by liquid-phase scintillation beta-counting method
[6] = tested on: Mus musculus; assay: Neurotoxicity in mouse assessed as effect on neurological and muscular abilities at 10 mg/kg, po after 30 mins by Hole-Board test; assay type: toxicity, organism-based; conditions: in vivo, 0.5 h
Summary of the method: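 Hole-board test 30 min after oral dosing at 10 mg kg-1 counted movements (motor activity) and head inspections (exploratory activity). Values are mean ± SEM of at least 10 mice, compared with vehicle controls.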

[7] = tested on: Mus musculus; assay: Anxiolytic activity against mouse assessed as increase in time spent in light box at 10 mg/kg, po administered 30 mins before test by light-dark box test; assay type: functional, organism-based
Summary of the method: (§3)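 Light-dark box in mice measured time in the light compartment. Compounds were given per os 30 min before testing, and diazepam 1 mg kg-1 subcutaneously as reference. Values are mean ± SEM of at least 10 mice, compared with vehicle-treated animals.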

[8] = organism: Mus musculus; assay: Myorelaxant effect in mouse assessed as effect on motor coordination after 30 mins by rotarad test; assay type: organism-based; conditions: in vivo, 0.5 h
Summary of the method: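 Rota-rod test of motor coordination in mice, with compounds given per os 30 min before testing. Values are mean ± SEM of at least 10 mice.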

[9] = tested on: Mus musculus; assay: Anxiolytic activity in mouse assessed as time spent in light box at 10 mg/kg, po administered 30 mins before test by light-dark box test; assay type: functional; summary of the method: as §3
[10] = tested on: Mus musculus; assay: Antiamnestic activity in scopolamine induced mouse amnesia model assessed as time spent in light box at 1 mg/kg, po administered 30 mins before test by passive avoidance test; assay type: functional, organism-based; summary of the method: as §2
[11] = tested on: Mus musculus; assay: Antiamnestic activity in mouse assessed as prevention of scopalamine-induced amnesia at 10 mg/kg, po administered 30 mins before test by passive avoidance test; assay type: functional, organism-based; summary of the method: as §2
[12] = tested on: Brain; assay: Neuroprotective activity against oxygen-glucose deprivation and reoxygenation-induced injury in Sprague-Dawley rat brain cortical slices assessed as maximum recovery in LDH release at 5 uM treated during 90 mins of reperfusion phase measured after 90 mins by spetrophotometric method; assay type: functional
Summary of the method: (§4)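 Rat brain cortical slices in ACSF underwent 30 min oxygen/glucose deprivation, then 90 min reoxygenated ACSF (reperfusion). Controls were kept 120 min in ACSF. Compounds (0.1–100 µM) were added only during reperfusion, and LDH release was measured. Data are means ± SEM of at least 4 experiments, analysed by ANOVA with Dunnett post test. The effective concentration is that giving the largest reduction, and recovery is the % reversion at that concentration.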

[13] = organism: Rattus norvegicus; assay: Selectivity ratio, ratio of Ki for central-type benzodiazepine receptor in rat cortical membrane to Ki for central-type benzodiazepine receptor in rat cortical membrane in presence of 50 uM of GABA; assay type: cell membranes
Summary of the method: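 GABA ratio is Ki without GABA divided by Ki with 50 µM GABA, from [3H]flumazenil competition binding in cortical membranes. Per the table footnote, ratio values were obtained in rat cortical membranes.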

[14] = organism: Rattus norvegicus; assay: Antagonist activity at central-type benzodiazepine receptor in Sprague-Dawley rat cerebrocortical synaptoneurosomes assessed as decrease in 36Cl- flow after 10 secs by liquid-phase scintillation beta-counting method
[15] = Binding affinity to rat cortical membrane central-type benzodiazepine receptor measured after 90 mins by liquid-phase scintillation beta-counting method
[16] = tested on: Brain; assay: Neuroprotective activity against oxygen-glucose deprivation and reoxygenation-induced injury in Sprague-Dawley rat brain cortical slices assessed as maximum recovery in LDH release at 50 uM treated during 90 mins of reperfusion phase measured after 90 mins by spetrophotometric method; assay type: functional; summary of the method: as §4
[17] = organism: Homo sapiens; assay: Selectivity ratio, ratio of Ki for central-type benzodiazepine receptor in human cortical membrane to Ki for central-type benzodiazepine receptor in human cortical membrane in presence of 50 uM of GABA; assay type: cell membranes
[18] = organism: Rattus norvegicus; assay: Partial inverse agonist activity at central-type benzodiazepine receptor in Sprague-Dawley rat cerebrocortical synaptoneurosomes assessed as decrease in 36Cl- flow after 10 secs by liquid-phase scintillation beta-counting method
[19] = Displacement of [3H]-flumazenil from central-type benzodiazepine receptor in human cortical membrane after 90 mins by liquid-phase scintillation beta-counting method; assay type: cell membranes; summary of the method: as §1
[20] = tested on: Mus musculus; assay: Anxiolytic activity in mouse assessed as increase in time spent in light box at 1 mg/kg, po administered 30 mins before test by light-dark box test; assay type: functional, organism-based; summary of the method: as §3

## CCOC(=O)c1ncn2c1c(C(=O)OCC)c(-c1ccccc1)c1ccccc12
[1]
  Ki: 2190 nM
[2]
  Ratio Ki: 0.66
[3]
  Activity: Active

## CCOC(=O)c1ncn2c1cc(C(=O)N(C)C)c1ccccc12
[4]
  Activity: inactive
[5]
  Activity: Active
[6]
  Activity: Non-toxic
[7]
  Activity: Active
[8]
  Activity: Non-toxic
[1]
  Ki: 8.2 nM
[2]
  Ratio Ki: 1.3

## CCCN(CCC)C(=O)c1c(CC)c2c(C(=O)OC(C)(C)C)ncn2c2ccccc12
[5]
  Activity: Active
[9]
  Time: 172.5 s
[6]
  Activity: Non-toxic
[8]
  Activity: Non-toxic
[1]
  Ki: 5.6 nM
[10]
  Activity: Active
[11]
  Activity: Active
[2]
  Ratio Ki: 1.4
[12]
  Activity: 44.4%

## CCOC(=O)c1ncn2c1cc(C(=O)N(C)Cc1ccccc1)c1cc(Br)ccc12
[13]
  Ratio Ki: 0.9
[14]
  Antagonist activity: Active
[15]
  Ki: 24 nM

## CCCN(CCC)C(=O)c1c(CC)c2c(C(=O)OCC)ncn2c2ccccc12
[5]
  Activity: Active
[6]
  Activity: Non-toxic
[7]
  Activity: Active
[8]
  Activity: Non-toxic
[1]
  Ki: 2.5 nM
[11]
  Activity: Active
[2]
  Ratio Ki: 1.5
[16]
  Activity: 44.3%

## CCOC(=O)c1ncn2c1cc(C(=O)N(C)Cc1ccccc1)c1cc(F)ccc12
[1]
  Ki: 5.7 nM
[2]
  Ratio Ki: 0.8
[3]
  Activity: Active

## C#Cc1ccc2c(c1)c(C(=O)N(C)Cc1ccccc1)cc1c(C(=O)OCC)ncn12
[13]
  Ratio Ki: 0.95
[14]
  Antagonist activity: Active
[15]
  Ki: 161 nM

## CCOC(=O)c1ncn2c1CN(C)C(=O)c1cc(F)ccc1-2 [FLUMAZENIL]
[17]
  Ratio Ki: 1.02
[1]
  Ki: 1.9 nM
[18]
  Activity: Active
[19]
  Ki: 2 nM
[2]
  Ratio Ki: 1.03

## CCOC(=O)c1ncn2c1c(C)c(C(=O)OC(C)(C)C)c1ccccc12
[5]
  Activity: Active
[1]
  Ki: 1 nM
[2]
  Ratio Ki: 1.4

## Cc1c(-c2ccccc2)c2ccccc2n2cnc(C(=O)OC(C)(C)C)c12
[1]
  Ki: 10 nM
[14]
  Antagonist activity: Active
[2]
  Ratio Ki: 1

## CCOC(=O)c1ncn2c1cc(C(=O)N(C)Cc1ccccc1)c1ccccc12
[1]
  Ki: 20 nM
[2]
  Ratio Ki: 0.52
[3]
  Activity: Active

## CN1C(=O)CN=C(c2ccccc2F)c2cc([N+](=O)[O-])ccc21 [FLUNITRAZEPAM]
[17]
  Ratio Ki: 1.61
[1]
  Ki: 5.2 nM
[18]
  Activity: Active
[19]
  Ki: 6.4 nM
[2]
  Ratio Ki: 1.68

## CN(C)C(=O)c1ncn2c1cc(-c1ccccc1)c1ccccc12
[5]
  Activity: Active
[1]
  Ki: 3520 nM
[2]
  Ratio Ki: 1.44

## CCCc1c(C(=O)N(CCC)CCC)c2ccccc2n2cnc(C(=O)OCC)c12
[1]
  Ki: 34 nM
[14]
  Antagonist activity: Active
[2]
  Ratio Ki: 1.1

## CCCc1c(C(=O)N(CC)CC)c2ccccc2n2cnc(C(=O)OC(C)(C)C)c12
[1]
  Ki: 2870 nM
[2]
  Ratio Ki: 1.1

## CCOC(=O)c1cc2c(cn1)[nH]c1ccccc12
[18]
  Activity: Active

## CCCc1c(C(=O)N(CCC)CCC)c2ccccc2n2cnc(C(=O)OC(C)(C)C)c12
[1]
  Ki: 1440 nM
[14]
  Antagonist activity: Active
[2]
  Ratio Ki: 1

## CCOC(=O)c1ncn2c1c(C)c(C(=O)O)c1ccccc12
[5]
  Activity: Active
[1]
  Ki: 105 nM
[2]
  Ratio Ki: 1.2

## CCOC(=O)Cc1c(-c2ccccc2)c2ccccc2n2cnc(C(=O)OCC)c12
[1]
  Ki: 3.8 nM
[2]
  Ratio Ki: 0.72
[3]
  Activity: Active

## CCOC(=O)c1ncn2c1c1c(c3ccccc32)CCC1
[1]
  Ki: 18 nM
[2]
  Ratio Ki: 1.3

## CCOC(=O)c1ncn2c1CN(C(C)=O)c1cc(F)ccc1-2
[5]
  Activity: Active
[17]
  Ratio Ki: 0.95
[1]
  Ki: 2.2 nM
[18]
  Activity: Active
[19]
  Ki: 2.7 nM
[2]
  Ratio Ki: 0.75

## CC(=O)N1Cc2c(C(=O)OC(C)(C)C)ncn2-c2ccccc21
[17]
  Ratio Ki: 1.04
[1]
  Ki: 7.3 nM
[14]
  Antagonist activity: Active
[19]
  Ki: 7.7 nM
[2]
  Ratio Ki: 0.98

## CC(C)(C)OC(=O)c1ncn2c1cc(-c1ccccc1)c1ccccc12
[1]
  Ki: 55 nM
[2]
  Ratio Ki: 0.8
[3]
  Activity: Active

## CN(Cc1ccccc1)C(=O)c1ncn2c1cc(-c1ccccc1)c1ccccc12
[1]
  Ki: 449 nM
[14]
  Antagonist activity: Active
[2]
  Ratio Ki: 0.92

## CCCN(CCC)C(=O)c1cc2c(C(=O)OCC)ncn2c2ccccc12
[1]
  Ki: 0.91 nM
[14]
  Antagonist activity: Active
[2]
  Ratio Ki: 1

## CN(Cc1ccccc1)C(=O)c1cc2c(C(=O)OC(C)(C)C)ncn2c2ccccc12
[1]
  Ki: 14 nM
[14]
  Antagonist activity: Active
[2]
  Ratio Ki: 0.98

## CCCN(CCC)C(=O)c1cc2c(C(=O)OC(C)(C)C)ncn2c2ccccc12
[1]
  Ki: 1.2 nM
[14]
  Antagonist activity: Active
[2]
  Ratio Ki: 1.1

## C#CCN(C)C(=O)c1c(C)c2c(C(=O)OCC)ncn2c2ccccc12
[1]
  Ki: 1.2 nM
[14]
  Antagonist activity: Active
[2]
  Ratio Ki: 1

## CCOC(=O)c1ncn2c1cc(-c1ccccc1)c1ccccc12
[1]
  Ki: 42 nM
[14]
  Antagonist activity: Active
[2]
  Ratio Ki: 0.9

## CCOC(=O)c1ncn2c1CN(C(C)=O)c1ccccc1-2
[1]
  Ki: 25 nM
[14]
  Antagonist activity: Active
[19]
  Ki: 33 nM
[2]
  Ratio Ki: 0.9

## CCOC(=O)c1ncn2c1c(CO)c(-c1ccccc1)c1ccccc12
[5]
  Activity: Active
[1]
  Ki: 1.8 nM
[19]
  Ki: 2 nM
[2]
  Ratio Ki: 1.18
[12]
  Activity: 39.5%

## CCOC(=O)c1ncn2c1cc(C(=O)N1CCN(C)CC1)c1ccccc12
[1]
  Ki: 55 nM
[14]
  Antagonist activity: Active
[2]
  Ratio Ki: 1

## CCOC(=O)c1ncn2c1cc(C(=O)N(C)Cc1ccccc1)c1cc(C#C[Si](C)(C)C)ccc12
[13]
  Ratio Ki: 0.99
[14]
  Antagonist activity: Active
[15]
  Ki: 510 nM

## CC(=O)N1Cc2c(C(=O)OC(C)(C)C)ncn2-c2ccc(F)cc21
[5]
  Activity: Active
[17]
  Ratio Ki: 1
[1]
  Ki: 1 nM
[14]
  Antagonist activity: Active
[19]
  Ki: 2 nM
[2]
  Ratio Ki: 1

## CCCc1c(C(=O)N(CC)CC)c2ccccc2n2cnc(C(=O)OCC)c12
[1]
  Ki: 169 nM
[2]
  Ratio Ki: 0.9

## CCOC(=O)c1ncn2c1c(C)c(C(=O)N(C)Cc1ccccc1)c1ccccc12
[1]
  Ki: 6.5 nM
[14]
  Antagonist activity: Active
[2]
  Ratio Ki: 1.1

## CN(C)C(=O)c1cc2c(C(=O)OC(C)(C)C)ncn2c2ccccc12
[5]
  Activity: Active
[1]
  Ki: 11 nM
[2]
  Ratio Ki: 1.6

## CCCCN(C)C(=O)c1cc2c(C(=O)OCC)ncn2c2ccccc12
[6]
  Activity: Non-toxic
[7]
  Activity: Active
[8]
  Activity: Non-toxic
[1]
  Ki: 1.9 nM
[11]
  Activity: Active
[2]
  Ratio Ki: 0.76
[3]
  Activity: Active

## CCCN(CCC)C(=O)c1c(C)c2c(C(=O)OC(C)(C)C)ncn2c2ccccc12
[6]
  Activity: Non-toxic
[7]
  Activity: Active
[8]
  Activity: Non-toxic
[1]
  Ki: 1 nM
[20]
  Activity: Active
[14]
  Antagonist activity: Active
[11]
  Activity: Active
[2]
  Ratio Ki: 1.1
